Reference: ChEMBL document CHEMBL3621143, “Discovery of BMS-641988, a Novel Androgen Receptor Antagonist for the Treatment of Prostate Cancer” (ACS Med Chem Lett, 2015)
The source made the active and inactive calls. No cut-off for these calls is given here.

Tests used:
Androgen receptor = biological target: T1, Androgen receptor (Homo sapiens, UniProt P10275); test: Antagonist activity at androgen receptor in human MDA-MB-453 cells assessed as inhibition of DHT-induced PSA expression by alkaline phosphatase reporter gene assay; assay type: cell-based
T1 sequence (P10275 whole entry): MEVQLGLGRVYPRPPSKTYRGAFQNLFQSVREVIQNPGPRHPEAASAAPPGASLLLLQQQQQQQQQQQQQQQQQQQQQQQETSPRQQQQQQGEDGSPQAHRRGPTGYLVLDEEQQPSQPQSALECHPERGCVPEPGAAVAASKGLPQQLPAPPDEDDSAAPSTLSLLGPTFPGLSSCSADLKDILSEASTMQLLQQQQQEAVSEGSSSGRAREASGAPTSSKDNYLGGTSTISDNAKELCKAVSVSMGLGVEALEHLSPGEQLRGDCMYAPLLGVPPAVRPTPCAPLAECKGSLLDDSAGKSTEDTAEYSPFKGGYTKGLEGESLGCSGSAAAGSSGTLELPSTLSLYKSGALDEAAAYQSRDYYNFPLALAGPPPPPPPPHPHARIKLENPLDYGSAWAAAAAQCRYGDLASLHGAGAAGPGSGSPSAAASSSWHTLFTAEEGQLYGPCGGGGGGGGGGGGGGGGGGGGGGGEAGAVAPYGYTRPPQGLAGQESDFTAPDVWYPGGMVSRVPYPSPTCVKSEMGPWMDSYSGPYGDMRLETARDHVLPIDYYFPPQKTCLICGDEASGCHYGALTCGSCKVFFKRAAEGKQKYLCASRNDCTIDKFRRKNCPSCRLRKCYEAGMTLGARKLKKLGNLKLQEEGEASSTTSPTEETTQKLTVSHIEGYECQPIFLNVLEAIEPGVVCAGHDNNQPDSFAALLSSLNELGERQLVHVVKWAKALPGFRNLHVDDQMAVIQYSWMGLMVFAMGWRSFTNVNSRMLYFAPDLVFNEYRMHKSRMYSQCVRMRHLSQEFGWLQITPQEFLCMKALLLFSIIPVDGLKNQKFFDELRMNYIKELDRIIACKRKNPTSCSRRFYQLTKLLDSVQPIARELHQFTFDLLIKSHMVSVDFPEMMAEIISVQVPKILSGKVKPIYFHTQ

Rattus norvegicus = test: In vivo antagonist activity at androgen receptor in immature Sprague-Dawley rat prostate weight model assessed as testosterone propionate-induced weight of seminal vesicles over full body weight at 1 mg/kg, po qd administered for 4 days; assay type: functional; set-up: scale not given: the % may be the effect or the level left
How it was run: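 Immature rat prostate weight PK/PD model. Oral dosing once daily at 1 or 10 mg/kg for 4 days. Seminal vesicle weight expressed as % of full body weight, n=3, scaled so testosterone-treated control = 100% and sham = 10%.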

[1] = Plasma concentration in immature Sprague-Dawley rat prostate weight model at 1 mg/kg, po qd administered for 4 days measured 2 hrs post last dose on day 4; assay type: ADME, organism-based
How it was run: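 Immature rat prostate weight model, oral dosing once daily at 1 or 10 mg/kg for 4 days. Plasma drug concentration (µM) measured 2 hours post-dose on day 4, n=3.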

Hepatocyte = test: Drug metabolism in mouse hepatocytes assessed per 10^6 cells; assay type: ADME, cell-based
How it was run: (§1)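 Metabolic rate in mouse, rat, dog, monkey and human hepatocyte incubations, expressed as pmol/min/10^6 cells.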

Cytochrome P450 2C8 = biological target: T2, Cytochrome P450 2C8 (Homo sapiens, UniProt P10632); test: Inhibition of human CYP2C8; assay type: ADME
T2 sequence (P10632 whole entry): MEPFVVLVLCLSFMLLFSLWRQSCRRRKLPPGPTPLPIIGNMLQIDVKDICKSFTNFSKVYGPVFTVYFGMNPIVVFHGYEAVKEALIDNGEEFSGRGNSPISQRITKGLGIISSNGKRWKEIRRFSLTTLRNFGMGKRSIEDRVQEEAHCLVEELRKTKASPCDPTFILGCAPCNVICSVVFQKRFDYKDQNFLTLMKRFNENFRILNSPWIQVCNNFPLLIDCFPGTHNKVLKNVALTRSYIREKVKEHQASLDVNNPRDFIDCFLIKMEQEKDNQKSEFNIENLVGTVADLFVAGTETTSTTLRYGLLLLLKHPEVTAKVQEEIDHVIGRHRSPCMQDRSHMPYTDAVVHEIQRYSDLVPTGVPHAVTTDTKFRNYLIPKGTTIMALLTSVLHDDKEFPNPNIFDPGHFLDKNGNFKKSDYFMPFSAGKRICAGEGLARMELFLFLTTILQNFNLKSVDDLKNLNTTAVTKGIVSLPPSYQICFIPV

[2] = biological target: T3, Nuclear receptor subfamily 1 group I member 2 (Homo sapiens, UniProt O75469); test: Transactivation of human PXR; assay type: ADME
T3 sequence (O75469 whole entry): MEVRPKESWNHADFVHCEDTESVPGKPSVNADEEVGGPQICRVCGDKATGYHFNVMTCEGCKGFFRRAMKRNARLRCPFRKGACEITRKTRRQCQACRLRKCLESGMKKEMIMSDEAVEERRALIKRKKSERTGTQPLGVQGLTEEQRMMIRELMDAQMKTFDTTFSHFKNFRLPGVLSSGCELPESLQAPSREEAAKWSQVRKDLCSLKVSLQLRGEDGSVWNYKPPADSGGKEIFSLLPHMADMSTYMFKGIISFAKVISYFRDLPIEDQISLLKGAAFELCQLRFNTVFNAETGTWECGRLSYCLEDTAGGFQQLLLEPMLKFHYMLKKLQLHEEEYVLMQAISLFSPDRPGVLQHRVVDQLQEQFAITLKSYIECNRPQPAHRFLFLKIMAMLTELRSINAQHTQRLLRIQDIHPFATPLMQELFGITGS

[3] = Fraction unbound in dog plasma by equilibrium dialysis method; assay type: ADME, cell-free, Canis lupus familiaris
How it was run: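 Plasma protein binding measured by equilibrium dialysis in mouse, rat, dog and human plasma, reported as % free.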

[4] = Drug metabolism in dog hepatocytes assessed per 10^6 cells; assay type: ADME, cell-based, Canis lupus familiaris, Hepatocyte; how it was run: as §1
[5] = Half life in mouse at 5 mg/kg, iv and 10 mg/kg, po; assay type: ADME, organism-based; conditions: in vivo
How it was run: (§2)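 Single IV and oral doses in mouse and rat (IV 5, PO 10 mg/kg) and dog (IV 1, PO 2 mg/kg). Half-life, clearance, AUC0-∞ (µM*h) and %F derived from the plasma profiles.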

[6] = Half life in rat at 5 mg/kg, iv and 10 mg/kg, po; assay type: ADME, organism-based; conditions: in vivo; how it was run: as §2
[7] = Clearance in rat at 5 mg/kg, iv and 10 mg/kg, po; assay type: ADME, organism-based; conditions: in vivo; how it was run: as §2
[8] = Oral bioavailability in rat at 10 mg/kg; assay type: ADME, organism-based; conditions: in vivo; how it was run: as §2
[9] = Half life in dog at 1 mg/kg, iv and 2 mg/kg, po; assay type: ADME, organism-based, Canis lupus familiaris; conditions: in vivo; how it was run: as §2
[10] = Clearance in dog at 1 mg/kg, iv and 2 mg/kg, po; assay type: ADME, organism-based, Canis lupus familiaris; conditions: in vivo; how it was run: as §2
CWR22 = test: Antitumor activity against human CWR22 cells in Balb/c athymic (nu/nu) mouse CWR22-BMSLD1 prostate cancer xenograft model assessed as tumor growth inhibition at 90 mg/kg, po qd administered for 45 days measured every day during compound dosing; assay type: functional, organism-based
How it was run: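 CWR22-BMSLD1 human prostate cancer xenograft. Oral once-daily dosing at 90 mg/kg for 45 days, or at 150 mg/kg for 35 days, with a vehicle group. Median tumor volume (mm3) tracked against days post implant.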

With `CCS(=O)(=O)N[C@@H]1C[C@]2(C)O[C@]1(C)[C@@H]1C(=O)N(c3ccc(C#N)c(C(F)(F)F)c3)C(=O)[C@@H]12` the IC50 (Androgen receptor) was 0.016 µM, the Activity (Rattus norvegicus) was 58% and the concentration at 2 h [1] was 790 nM. It also gave a Drug metabolism (Hepatocyte) of 0 pmol/min, an IC50 (Cytochrome P450 2C8) of over 40 µM and an EC50 [2] of over 50 µM. For the same compound, the fraction unbound [3] was 0.165, the Drug metabolism [4] was 3 pmol/min and the half-life [5] was 2.4 h. For the same compound, the half-life [6] was 3.7 h, the clearance [7] was 6.5 mL/min/kg and the bioavailability [8] was 63.9%. For the same compound, the half-life [9] was 21.8 h, the clearance [10] was 0.35 mL/min/kg and the TGI (CWR22) was “Active”.
